Not all results are given here.
HKDC1 activator = increases human hexokinase HKDC1 activity. AID 493187. Q2TB90. 340,000 tested, 0.056% active. activity change, negative = activation, % at 20 µM. recombinant HKDC1, G6PDH/diaphorase resazurin fluorescence; active compounds read low;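 active means activation of 40% or more at 20 µM, a change of -40% or lower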
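Signal: coupled resazurin-to-resorufin fluorescence, Ex 525/Em 613 nm. Test system: in-house human HKDC1 enzyme, G6PDH and diaphorase coupling enzymes. Quantity: HKDC1 5 µg/mL. Timing: 90 min reaction at room temperature, dark.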
* = called active by the depositor.

SMILES	HKDC1 activator
Brc1ccc(C2N3CCCN23)cc1 (stereo not given)	-79.3*
CCOC(=O)c1c(-n2c(C)cc(C=C3C(=O)NC(=S)NC3=O)c2C)sc2c1CCCC2	58.6
CCOC(=O)c1c(-n2c(C)cc(/C=C3\C(=O)NC(=O)N(C)C3=O)c2C)sc2c1CCCC2	51.2
O=c1[nH]c(O)c(/C=C2/C=CC(c3cc(Cl)ccc3Cl)=N2)c(=O)[nH]1	40.4
N#CC(C#N)=Cc1ccc(C=C(C#N)C#N)cc1	37.6
